{"data": "Experimental data of several laboratories"}
{"SMILES": "O=C(Cc1c[nH]c2ccccc12)Nc1ccc(F)c(F)c1", "test": "ABTS scavenging", "measurement": "IC50", "result": "1080 nM"}
{"SMILES": "CC(C)C[C@H](NC(=O)[C@H](Cc1ccccc1)NC(=O)c1cnccn1)B(O)O", "target or system": "NCI-H1048", "test": "cell growth or viability, ATP luminescence", "measurement": "IC50", "result": "17 nM"}
{"SMILES": "O=C(Cc1c[nH]c2ccccc12)Nc1cccc(F)c1", "test": "ABTS scavenging", "measurement": "IC50", "result": "1120 nM"}
{"SMILES": "COc1ccccc1-c1n[nH]c2nc(N[C@H]3CC[C@H](NS(=O)(=O)CCCOCCOCCNC(=O)OC(C)(C)C)CC3)ncc12", "target or system": "Leishmania donovani", "test": "parasite growth", "test system": "THP-1", "setting": "intracellular, amastigote", "measurement": "EC50", "result": "5.24 µM"}
{"SMILES": "O=C(CN1C(=O)/C(=C/c2ccccc2O)SC1=S)Nc1ccccc1", "target or system": "PC-3", "test": "cell growth or viability, MTT", "setting": "10 µM", "measurement": "inhibition", "result": "36.2%"}
{"SMILES": "COc1cc(Nc2nccc(-c3cnn4nc(OC)ccc34)n2)cc(C(F)(F)F)c1", "target or system": "NCI-H2286", "test": "cell growth or viability, ATP luminescence", "measurement": "IC50", "result": "160 nM"}
{"SMILES": "COc1ccc(OC)c(NC(=O)Cc2c[nH]c3ccccc23)c1", "test": "ABTS scavenging", "measurement": "IC50", "result": "1430 nM"}
{"SMILES": "CC1(C)S[C@@H]2[C@H](NC(=O)[C@H](N)c3ccccc3)C(=O)N2[C@H]1C(=O)O", "target or system": "Moraxella catarrhalis", "test": "microbial growth, broth dilution", "test system": "ATCC25238", "measurement": "MIC", "result": "< 0.25 µg/mL"}
{"SMILES": "O=C(CN1C(=O)/C(=C/c2cccc(O)c2)SC1=S)Nc1ccccc1", "target or system": "PC-3", "test": "cell growth or viability, MTT", "setting": "10 µM", "measurement": "inhibition", "result": "12.6%"}
{"SMILES": "COc1ccc(-c2ccc(-c3ccc(C(=N)N)nc3)s2)cc1", "target or system": "OVCAR-4", "test": "cell growth or viability, SRB", "measurement": "GI50", "result": "1790 nM"}
{"SMILES": "COc1cc(NC(=O)Cc2c[nH]c3ccccc23)ccc1C", "test": "ABTS scavenging", "measurement": "IC50", "result": "1110 nM"}
{"SMILES": "O=C(CN1C(=O)/C(=C/c2cccc([N+](=O)[O-])c2)SC1=S)Nc1ccccc1", "target or system": "PC-3", "test": "cell growth or viability, MTT", "setting": "10 µM", "measurement": "inhibition", "result": "17.6%"}
